HCV NS3 hel inh: blocks Hepatitis C virus NS3 helicase unwinding. NS3 helicase DNA unwinding, Cy5 molecular beacon fluorescence. inhibition, % at 10.9 µM. 290,000 tested, 0.56% active;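 active = inhibition above the mean of all tested compounds plus 3 SD, set per campaign, cut at about 35% in these data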
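Test system: hepatitis C virus NS3 helicase domain fragment enzyme. Also added: annealed dual-labelled DNA beacon duplex, ATP-started. Timing: 60 min unwinding reaction at 25 °C after ATP addition. Technique: Cy5 fluorescence. Measure: % inhibition of unwinding.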
HSF1 inhib: HSF1 inhibition. NIH3T3-HGL HSE-luciferase, MG132-induced, luminescence 8 h; stronger effect = lower value. 300,000 tested, 0.77% active. activity change, negative = inhibition, % at 7.5 µM (by protocol);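 active = more than half of replicate wells show activity change below -50%, luminescence cut by over half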;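 also: luciferase reports HSF-1 transcriptional activity via heat shock element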
HSF1 activator: increases HSF-1 driven luciferase reporter signal | NIH3T3-HGL HSF-1 luciferase reporter, MG132, 8 h; 100% = twice DMSO control signal | AID 504408 | 300,000 tested, 1.7% active | activation, % at 9 µM;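 active = mean replicate activation of at least 50% with a set share of replicates each reaching 50%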
HSP90 refold inh: HSP90 refolding inhibition in rabbit reticulocyte lysate; AID 1789; luciferase refolding luminescence, 3 h; 290,000 tested, 0.91% active; inhibition, % at 5.6 µM;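 active = inhibition above the screen-wide mean plus 3 SD, computed separately per campaign, cut at about 16% in these data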;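 also: inhibitors lower the luminescence because luciferase stays unfolded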
HCV core dimer: blocks dimerization of HCV core protein; 300,000 tested, 0.33% active; TR-FRET GST/Flag-core106 dimerization, 1536-well; inhibition, % at 5 µM; AID 1899;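 active = inhibition above the mean of all tested compounds plus 3 SD, set per screening campaign, cut at about 45% in these data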
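Material: Tagged HCV core106 pair (GST and Flag) | Amount: GST-core106 13.5 nM, Flag-core106 17 nM | Medium: KF-containing HEPES buffer, pH 7.45, DTT, CHAPS, BSA | Reagent: Eu donor and XL665 acceptor anti-tag antibodies | Schedule: 4 h at 22.5 °C | Technique: Time-resolved FRET, ex 340 nm, em 617 and 671 nm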
FID counter: fluorescent intercalator displacement, NS3 helicase counter-screen. DNA fluorescent intercalator displacement, fluorescence. inhibition, % at 7.9 µM. 290,000 tested, 0.17% active. AID 1845; in the data active = inhibition above about 37%;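 also: higher means more ethidium bromide displaced from hairpin DNA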
HSP90 confirm: confirmation of HSP90 inhibitors | inhibition, % at 5.9 µM | AID 1846 | 2,300 tested, 64% active | rabbit reticulocyte lysate, luciferase refolding luminescence, 3 h | shares compounds with HSP90 refold inh; in the data active = inhibition above about 18%
FLuc counter: blocks native firefly luciferase in HSP90 counter-screen; shares compounds with HSP90 refold inh; purified native firefly luciferase, luminescence; inhibition, % at 5.9 µM; 2,300 tested, 48% active; AID 1847;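 active = inhibition above the mean inhibition of all tested sample wells plus 3 SD, cut at about 10% in these data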
Target sequence (P08659 whole entry, looked up): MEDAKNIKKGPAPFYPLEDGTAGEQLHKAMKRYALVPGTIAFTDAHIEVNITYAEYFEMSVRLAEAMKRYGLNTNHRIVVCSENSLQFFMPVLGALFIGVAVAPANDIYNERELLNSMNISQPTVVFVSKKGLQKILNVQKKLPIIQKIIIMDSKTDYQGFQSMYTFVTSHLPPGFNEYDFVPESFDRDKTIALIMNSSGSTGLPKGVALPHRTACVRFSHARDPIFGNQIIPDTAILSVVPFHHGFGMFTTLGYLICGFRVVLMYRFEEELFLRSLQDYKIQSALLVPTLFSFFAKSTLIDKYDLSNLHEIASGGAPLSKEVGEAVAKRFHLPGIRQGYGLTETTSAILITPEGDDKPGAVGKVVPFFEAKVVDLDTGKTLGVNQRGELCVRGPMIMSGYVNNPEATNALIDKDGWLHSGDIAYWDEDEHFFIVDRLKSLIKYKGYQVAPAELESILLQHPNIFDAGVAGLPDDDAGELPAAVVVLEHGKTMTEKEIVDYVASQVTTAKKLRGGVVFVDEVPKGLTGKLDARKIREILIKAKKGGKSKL
Numbers stand for hits; i = inactive; nt = no result shown. This is a sample that favours compounds with a hit; in the whole collection about 3.9% have one here.

SMILES	HCV NS3 hel inh	HSF1 inhib	HSF1 activator	HSP90 refold inh	HCV core dimer	FID counter	HSP90 confirm	FLuc counter
C=CCOc1ccccc1CNCCCN1CCOCC1	i	i	i	i	i	i	nt	nt
CC(C)Oc1ccc(S(=O)(=O)N2CCCCC2)cc1NC(=O)C1CSC2(C)CCC(=O)N12 (stereo unspecified)	nt	i	i	nt	i	nt	nt	nt
Cc1ccc(NC(=O)N2CCCc3ccccc32)cc1	i	i	i	i	i	i	nt	nt
CN1CCN(c2nc(-c3cc4ccccc4o3)cs2)CC1	i	i	i	i	i	i	nt	nt
COc1ccc(-n2ncc3c(N4CCCCC4)ncnc32)cc1	i	-81	i	67	i	i	90	86
O=C(Nc1csc([N+](=O)[O-])c1)Nc1c(Cl)cccc1Cl	i	i	i	i	i	i	nt	nt
O=C1N=c2ccc(Br)cc2=C1c1sc(=S)n(NS(=O)(=O)c2ccccc2)c1O	i	i	i	i	i	i	nt	nt
N#CC(Cc1cccc(CC(C#N)(c2ccccc2)c2ccccc2)c1)(c1ccccc1)c1ccccc1	i	i	i	40	i	i	i	i
Cc1cnc(NC(=O)c2ccc(OCC3CCCO3)cc2)s1 (stereo unspecified)	i	i	i	46.9	i	i	59.6	51.3
COc1cc(OC)cc(C(=O)NCC(=O)OCC(=O)Nc2cc(S(C)(=O)=O)ccc2Cl)c1	i	i	i	26.7	i	i	i	i
O=C1CCN(Cc2ccccc2)CCN1CCOc1ccccc1	i	i	i	17	i	i	i	21
CCOc1ccc(/C=C2\CCc3ccccc3C2=O)cc1	i	i	i	35	i	i	44	73
O=C(O)c1ccc(N=Cc2c(O)ccc3ccccc23)cc1	i	i	i	i	i	i	nt	nt
O=C(NNC(=O)c1ccccc1OCc1ccc(F)cc1)c1ccncc1	nt	i	i	nt	i	nt	nt	nt
COc1ccc(OC(C)C(=O)Nc2cccc(OC)c2)cc1 (stereo unspecified)	i	i	i	17	i	i	i	i
CCOC(=O)c1c(C(F)(F)F)cc(-c2ccc(F)cc2)nc1C	i	i	i	i	i	i	nt	nt
COc1ccc(Nc2c3c(c(C#N)c4nc5ccccc5n24)CCC3)cc1	i	i	i	i	i	i	nt	nt
CC12CC(NC(=O)N1c1cccc(C(=O)NCc3ccccn3)c1)c1ccccc1O2 (stereo unspecified)	i	i	i	i	i	i	nt	nt
Cc1ccccc1OCC(=O)Nc1cccc(C(=O)O)c1	i	nt	nt	96.9	nt	i	91.5	86.2
COc1cc(/C=N/NC(=O)c2cccc([N+](=O)[O-])c2)ccc1OC(=O)c1ccco1	i	i	i	i	i	i	nt	nt
NNC(=S)Nc1ccccc1Cl	i	-53	i	45	i	i	27	i
CCc1nnc(N/N=C/c2cccs2)n1N	i	i	i	66	i	i	i	i
CN(Cc1ccco1)S(=O)(=O)c1nnc(NC(=O)c2ccc(F)cc2)s1	i	i	i	i	i	i	nt	nt
Cc1ccc(-c2csc(NC(=O)c3ccc(-c4ccccc4)cc3)n2)o1	i	i	i	37	i	i	36	i
O=C(Nc1ccccc1F)Nc1ccccc1N1CCCCC1	i	i	i	i	i	i	nt	nt
SMILES	HCV NS3 hel inh	HSF1 inhib	HSF1 activator	HSP90 refold inh	HCV core dimer	FID counter	HSP90 confirm	FLuc counter
CCOc1ccccc1C1C(C#N)=C(N)N(N(C)C)C2=C1C(=O)CCC2 (stereo unspecified)	i	i	i	i	i	i	nt	nt
CCOc1ccc(OCc2cccc(C(=O)N3CCCCCC3)c2)cc1	i	i	i	28	i	i	56	52
Cc1cc(C(=O)Nc2ccc(N3CCCCC3)cc2)no1	i	i	i	24	i	i	50	36
Cc1ccc(-n2nnnc2SCC(=O)Nc2ccc3c(c2)OCCO3)cc1C	i	nt	nt	i	i	i	nt	nt
Cc1ccc(Nc2nc(-c3sc(NC(=O)c4ccc([N+](=O)[O-])cc4)nc3C)cs2)cc1	i	i	i	81	i	i	45	i
O=c1nc(-c2ccccc2)nc(-c2ccccc2)[nH]1	i	i	i	i	i	i	nt	nt
Cc1ccc(-c2onc3ccc(C4OCCO4)cc23)cc1	i	i	i	34.7	i	i	i	i
COc1ccccc1C(=O)NNC(=O)c1ccc2ccccc2c1	i	i	i	18	i	i	i	i
O=c1[nH]c(O)c(/C=C2\C=Nc3ccc(Br)cc32)[nH]1	i	i	i	i	i	i	nt	nt
CC1CCCCN1C(=O)c1cc(-c2ccc3c(c2)OCO3)on1 (stereo unspecified)	i	i	i	i	i	i	nt	nt
CC(OC(=O)c1ccc(Cl)nc1)C(=O)NC1(C#N)CCCCC1 (stereo unspecified)	nt	i	i	nt	i	nt	nt	nt
COCc1c(C#N)c(NCCc2ccc(F)cc2)nc(C)c1[N+](=O)[O-]	i	i	i	i	i	i	nt	nt
CCCCCCCNC(=O)C1(CC2CC(c3cccc(Br)c3)=NO2)CCNCC1 (stereo unspecified)	i	i	i	i	i	i	nt	nt
Fc1ccc(-n2nnc(-c3cccnc3Cl)n2)cc1	i	i	i	i	i	i	nt	nt
COCCn1c(C)cc(C(=O)CSc2n[nH]c(N)n2)c1C	i	i	i	i	i	i	nt	nt
COc1cccc(C(=O)Nc2nnc(C(C)C)s2)c1	i	i	i	22	i	i	34	22
COc1ccc(CNC(=O)COC(=O)c2ccco2)cc1	i	i	i	51	i	i	i	i
CC(C)C(=O)Nc1ccc(-c2nc3ncccc3o2)cc1	i	i	i	18	i	i	25	13
Clc1ccc(-c2cn3cc(Cl)ccc3n2)cc1	i	i	i	32	i	i	55	54
CC(C)(C)c1ccc(-c2noc(CCC(=O)Nc3cccnc3)n2)cc1	i	i	i	45	i	i	i	i
Cc1cccc(N2CCN(Cc3nc(-c4cccc(Cl)c4)oc3C)CC2)n1	i	i	i	i	i	i	nt	nt
COc1ccc(C(=O)Nc2ccccc2C(=O)N/N=C/c2cccc3ccccc23)cc1	i	-71.8	i	35.0	i	i	79.7	50.8
CCOc1ccc(-c2c(C(=O)N/N=C/c3ccc(C)s3)nnn2-c2nonc2N)cc1	i	i	i	i	i	i	nt	nt
COc1cc2cc(CN(C(=O)NC3CCCCC3)C3CCCC3)c(=O)[nH]c2cc1OC	i	i	i	22	i	i	i	i

High-throughput results from PubChem.
